Measurements from PMC10971414 (Science Advances, 2024).

Test system: FKBP12^F36V-PTPN2 H1975 cells
Assay: Cell viability by CellTiter-Glo, FKBP12F36V-PTPN2 H1975
Type: cell-based
Details: read-out: IC50, cell viability; 6 days
Method in brief: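 H1975 cells lentivirally transduced to express Flag-FKBP12F36V-PTPN2 (TC45 short isoform) were seeded at 3000 cells/well in full medium for 24 h. They were then treated with test compound at a range of concentrations under serum-free conditions for 4 or 6 days. Viability was measured by CellTiter-Glo luminescence and normalised to DMSO controls. Three replicates, mean and SD.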

IC50: 2.11 µM
Compound: CN(C)C/C=C/C(=O)Nc1cc2c(Nc3ccc(F)c(Cl)c3)ncnc2cc1O[C@H]1CCOC1 [afatinib]
